Laboratory results reported in PubChem BioAssay AID624467 (The Scripps Research Institute Molecular Screening Center, 2012).
About 3,600 (1%) of roughly 360,000 compounds were called active.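 The calls were made as follows: active = activation above the mean activation of all test compounds in the run plus 3 SD (cut at about 38% in these data); inactive = the rest.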 The sample as a whole holds a higher share of actives than the screen did.

The compounds below were run against Trace amine-associated receptor 1 (Homo sapiens) (UniProt Q96RJ0) (assay: human TAAR1 agonists, primary screen, Fluo-8 calcium fluorescence, CHO RD-HGA16 cells (AID 624467)). Conditions: CHO RD-HGA16 TAAR1, Fluo-8 calcium fluorescence; at 3 µM; hits give high values; vehicle wells 0%, saturating PEA agonist 100%.
Procedure, shortened: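 Test system: RD-HGA16 (CHO) cells co-expressing Gα16 and hTAAR1; dosing: one-point dosing at 3 µM (nominal); timing: 17-24 h seeding, 75 min 37 °C dye, 30 min RT; signal: kinetic Fluo-8 calcium fluorescence; read-out basis: % activation relative to PEA EC100 response; controls: DMSO and PEA EC100; replicates: n 1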

Sequence of Trace amine-associated receptor 1 (Homo sapiens) (Q96RJ0 whole entry, looked up): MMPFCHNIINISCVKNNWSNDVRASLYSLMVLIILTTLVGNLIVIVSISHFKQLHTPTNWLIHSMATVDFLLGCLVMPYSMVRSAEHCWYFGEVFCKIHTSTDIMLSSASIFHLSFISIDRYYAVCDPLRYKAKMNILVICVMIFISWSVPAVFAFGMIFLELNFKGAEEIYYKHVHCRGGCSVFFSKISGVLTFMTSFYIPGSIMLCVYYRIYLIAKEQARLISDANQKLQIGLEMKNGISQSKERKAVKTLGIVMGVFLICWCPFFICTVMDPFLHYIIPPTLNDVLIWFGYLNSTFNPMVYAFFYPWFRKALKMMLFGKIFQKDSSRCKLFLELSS

activation, active:
Cc1nn(C)cc1N1C(=O)c2cccc3c(N)ccc(c23)C1=O 83.9%
Cc1sc(NC(=O)C2C3CCC(O3)C2C(=O)O)c(C(=O)OC(C)C)c1-c1ccc(Cl)cc1 (stereo not given) 38.3%
COc1ccc(OC)c(NC(=S)N2CCc3ccccc3C2)c1 69.4%
CCc1ccccc1S(=O)(=O)Cc1ccc(C(=O)NCCc2ccccc2)o1 50.3%
CC(C)[C@H](NC(=O)N1CCn2c1nc1ccccc12)C(=O)NCCc1ccccc1 38.9%
Cc1cc2nc3c(=O)n(Cc4ccccc4)c(=O)[nH]c3nc2cc1N 53.8%
CC(Oc1ccc(Cl)cc1)C(=O)OCC(=O)Nc1ncc(Cl)cc1Cl (stereo not given) 74.1%
COc1ccc(C(=O)NC(=S)NNC(=O)c2c(-c3ccccc3)noc2C)cc1 120%
Cc1cc(=O)oc2c(C)c(OCC(=O)NCCN3CCOCC3)ccc12 43.2%
CCOc1ccc(Cn2nnc(C(=O)NCc3ccccc3)c2N)cc1 83.3%
Cc1ccc(NC(=O)CN2C(=O)NC(C)(c3ccc(Cl)cc3)C2=O)c(Br)c1 (stereo not given) 42.4%
Cc1c(CNCCc2ccccc2)c(C(=O)O)c(C)n1-c1ccccc1 78.1%
CCOc1ccc(Cn2nnc(C(=O)Nc3ccc(OC)cc3OC)c2N)cc1 42.5%
CCOC(=O)Cc1csc(NC(=O)Nc2ccccc2)n1 51.5%
O=C(C1CCN(c2nnc(-n3cccc3)s2)CC1)N1CCc2ccccc2C1 40.9%
Cc1cc2nc3c(=O)[nH]c(=O)nc-3n(C[C@H](O)[C@H](O)[C@H](O)CO)c2cc1C 45.3%
O=C(NCCc1ccccc1)C(=O)NCC1OCCN1S(=O)(=O)c1cccs1 (stereo not given) 56.5%
COc1ccc(C(=O)CN2C(=O)NC(C)(c3ccc(C)cc3)C2=O)cc1OC (stereo not given) 59.9%
Oc1ccc2ccc3cccc[n+]3c2c1 152%
CC1CCCN(c2ccc(C(=O)NCCc3ccccc3)cn2)C1 (stereo not given) 41.2%

activation, inactive:
O=C(NCCN1CCOCC1)/C(=C/c1ccc(F)cc1)NC(=O)c1ccccc1 -2.27%
Cc1ccc2c(c1)C(O)(CC(=O)c1cccnc1)C(=O)N2 (stereo not given) 0.5%
Clc1ccccc1Nc1nc(NCc2cccs2)nc2ccsc12 7.75%
Cn1nccc1NC(=O)CC(CC(=O)O)c1ccccc1 (stereo not given) 1.46%
Cc1[nH]nc2c1C(c1ccc(Br)cc1)NC2=O (stereo not given) 0.5%
Cc1c(CN2CCCCC2)c(O)n(CCO)c(=O)c1C#N 11.5%
CC(C)(C)CC(=O)Nc1nnc(SCC(=O)NCc2cccs2)s1 1.84%
O=C(NC1CCCC1)C(c1ccc(Cl)cc1)N(C(=O)c1csnn1)C1CC1 (stereo not given) 2.16%
CCOC(=O)Cn1c2c(n(-c3ccc(F)cc3)c1=O)C=C(c1ccccc1)[C@@H](C)C(C(=O)N(C)C1CCCCC1)=C2 -1.16%
CNC(=O)CSc1nnc(CCc2ccccc2)n1-c1ccccc1 5.04%
Cc1ccc(O)c(-c2cc(C(=O)NCc3ccccc3)[nH]n2)c1 8.4%
C[C@H](O)[C@@H]1CN2CCc3ccc(-c4ccc5c(c4)OCO5)cc3[C@@H]2C[C@@H]1N(C)C(=O)C1CCCCC1 -1.03%
COCCn1c(SC(C)C(=O)NC2CC2)nnc1-c1cccc(C)c1 (stereo not given) 3.19%
Cc1ccc(S(=O)(=O)N2CCN(C(=O)CN3C(=O)NC(C)(c4ccc(Cl)cc4)C3=O)CC2)c(C)c1 (stereo not given) 9.36%
COc1ccc(CCNC(=O)C(=O)NCC2OCCN2S(=O)(=O)c2cccs2)cc1OC (stereo not given) 1.17%
COC(=O)[C@H](CC(C)C)NS(=O)(=O)c1c(F)cccc1F 1.29%
Cc1ccc(C2NC(C(=O)O)CS2)cc1 (stereo not given) 6.54%
CC1CCC2(CC1)NC(=O)N(CC(=O)c1ccc3c(c1)OCO3)C2=O (stereo not given) 1.46%
Cc1cccnc1CCNC(=O)C1CCC(=O)N(Cc2cccc(F)c2)C1 (stereo not given) 0.59%
CCc1ccc(N2CC(O)=C(c3nc4ccccc4c(=O)[nH]3)C2=N)cc1 7.2%
CC(C)(C)c1ccc(S(=O)(=O)NCC2CCN(C(=O)C(=O)c3cc4ccccc4o3)CC2)cc1 -0.02%
CCC(Sc1nncn1C)C(=O)Nc1nnc(-c2ccc(Cl)cc2)s1 (stereo not given) 0.73%
COc1ccc(NC(=O)c2sc(N3CCOCC3)nc2-c2ccccc2)c(OC)c1 -1.31%
COCCCN(C(=O)CSCc1ccc(C)cc1)c1c(N)n(Cc2ccccc2)c(=O)[nH]c1=O 0.76%
CCc1c(-c2ccc(F)cc2)ncn1Cc1cccc(-c2ccccc2)c1 0.6%
COc1cccc(CNC(=O)c2nnn(CC(=O)Nc3cc(Cl)ccc3C)c2N)c1 2.23%
Cc1ccc(NC(=O)CN(C)C(=O)c2ccc(Cl)c(S(=O)(=O)NCc3ccco3)c2)cc1 1.71%
CCOC(=O)C1=C(CC)Nc2ccccc2N=C1NC(=O)c1cccc(S(=O)(=O)N2CCCC2)c1 7.96%
CC(NC(=O)C(=O)NN=C1CCC(C(C)(C)C)CC1)c1ccccc1 (stereo not given) -1.32%
COC(=O)C1=C(C)N(Cc2ccccc2C(F)(F)F)C(=NCC2CC2)NC1c1cccc(Cl)c1 (stereo not given) 26.6%
Cc1cc(C)n(CCNS(=O)(=O)c2ccc(Cl)cc2)n1 2.21%
Cc1ccccc1C(=O)N[C@H](C(=O)N1CCC[C@H]1C(=O)NCc1ccccc1)C(C)C 1.24%
NC(=O)C1CCN(C(=O)c2cn(-c3ccccc3)nc2-c2cccnc2)CC1 1.55%
COc1ccc(C2(C)NC(=O)N(CC(=O)c3ccc4c(c3)OCO4)C2=O)cc1 (stereo not given) 25.5%
O=S(=O)(Cc1ccc(Cl)cc1Cl)c1ccc(Cl)cc1 6.28%
COc1ccc(-n2cc(CNC3CCOCC3)c(-c3cccc(F)c3)n2)cc1 7.84%
COc1ccc(N(C(=O)CNC(=O)c2ccco2)C(C(=O)NCC2CCCO2)c2ccccc2)cc1Cl (stereo not given) 14%
NC(=O)Nc1ccccc1C(=O)NCCc1ccccc1 10.1%
CCOC(=O)C1=C(O)/C(=C/c2cc(C)n(-c3ccccc3)c2C)N=C1C 8.89%
Cc1nn2c3cc(N4CCOCC4)ccc3nc2c2ccccc12 2.7%
Cn1c(=O)c2c(nc(SCCNS(=O)(=O)c3ccccc3)n2C)n(C)c1=O 1.23%
C=CCNC(=O)COC(=O)CNC(=O)c1cc(Cl)cc([N+](=O)[O-])c1 -0.52%
COC(=O)[C@]12C[C@H](CC(=O)NCc3ccccc3)C(=O)N(CCC3=CCCCC3)C1=C[C@H](C(C)(C)C)O[C@@H]2C -2.08%
Cc1ccc(NC(=S)Nc2ncccc2C)c(C)c1 -3.17%
COc1ccc(SSc2ccc(OC)cc2C(=O)O)c(C(=O)O)c1 3.23%
COc1ccc(-c2cc(C(F)(F)F)nc(SCCC(=O)NCc3ccco3)n2)cc1 0.17%
O=C(CC1NCCc2ccccc21)Nc1cccc(Cl)c1 (stereo not given) 9.23%
COC(=O)c1cc2c(c3c4cc(F)ccc4n(S(=O)(=O)c4ccccc4)c13)C(=O)N(Cc1ccccc1OC)C2 0.14%
CCOC(=O)CC1(NC(=O)c2cc(COc3cncc(Cl)c3)on2)CCCCC1 4.12%
COc1ccc(-c2cn[nH]c2-c2ccc(OC)cc2)cc1 5.38%
NC(=O)c1ncn([C@@H]2O[C@H](C(=O)O)[C@@H](O)[C@H]2O)n1 1.97%
O=C(C(=O)N1CCN(c2ccccc2)CC1)c1ccc2c(c1)OCO2 -0.35%
COc1ccc(C2=CN(Cc3ccccc3)C(c3ccc(OC)cc3)CC2=O)cc1 (stereo not given) -1.8%
COC(=O)[C@]12C[C@H](CC(=O)N3CCN(C(=O)C4CC4)CC3)C(=O)N(Cc3ccc4c(c3)OCO4)C1=C[C@H](C(C)(C)C)O[C@@H]2C 1.35%
O=C(NCCCc1ccccc1)C(=O)NCC1OCCN1S(=O)(=O)c1ccccc1 (stereo not given) 8.57%
O=C(NCCc1ccccc1)C1CC1 20.1%
Cn1c(=O)c2c(ncn2CCc2ccccc2)n(C)c1=O 2.07%
O=C(NCCC1=CCCCC1)c1ccc(-n2cncn2)cc1 1.68%
CC(=O)C1=C(C)N(Cc2ccccc2)C(=S)NC1c1cccc(Br)c1 (stereo not given) -0.24%
CCOC(=O)c1csc(NC(=O)Nc2cccc(OC)c2)n1 14.4%
COc1ccccc1N1CCN(C(=O)c2cc(=O)c3cc(C)cc(C)c3o2)CC1 0.2%
CCOc1ccc(Br)cc1S(=O)(=O)Nc1ccc(S(=O)(=O)Nc2cc(C)on2)cc1 -0.13%
O=C(NS(=O)(=O)c1cccs1)[C@H]1O[C@@H](n2ccc(=O)[nH]c2=O)[C@H](O)[C@@H]1O 0.38%
Cc1ccc(S(=O)(=O)n2nc(OC(=O)C(C)(C)C)cc2N)cc1 2.73%
CCCOc1ccc(N2C(=O)CC(N(CCc3ccc(S(N)(=O)=O)cc3)C(C)=O)C2=O)cc1 (stereo not given) 1.5%
O=C(CCNC(=O)Cn1ccc2ccccc2c1=O)NCCC1=CCCCC1 1.79%
COc1cccc(CNC(=O)[C@H]2CCCN2C(=O)[C@H]2CCCN2C(=O)C2CCCCC2)c1 2.02%
O=C(NC1CC1)C1=C[C@H](c2c[nH]c3ccccc23)C[C@H](OCc2ccc(CO)cc2)O1 5.4%
CCCN1C(=O)c2[nH]nc(-c3ccccc3)c2C1c1ccccc1 (stereo not given) 2.41%
CC(=O)N(CC(O)CO)c1c(I)c(C(=O)NCC(O)CO)c(I)c(C(=O)NCC(O)CO)c1I (stereo not given) 0.12%
